The source made the active and inactive calls. The calls are words filed in the database; no cut-off is given here.
Columns and labels:
Format in all cases: cell-based
[1] = target: Transient receptor potential cation channel subfamily V member 1 (Rattus norvegicus) (UniProt O35433); assay: Partial antagonist activity at rat TRPV1 expressed in HEK293 cells assessed as effect on capsaicin-induced inward current at 1 uM by whole-cell patch clamp method (reference value: -431 +/- 43.1 pA/pF)
Procedure, shortened: (§1)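 HEK293 cells transiently expressing rat TRPV1 (EGFP cotransfected) were patched in whole-cell mode 1 day post-transfection. Cells were held at −60 mV in Ca2+-containing standard bath (pH 7.4) at ~25 °C. Capsaicin-evoked peak current amplitude was quantified. Sigmoidal curve fitting gave EC50 or IC50 values.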

[2] = target: Transient receptor potential cation channel subfamily V member 1 (Rattus norvegicus) (UniProt O35433); assay: Partial antagonist activity at rat TRPV1 expressed in HEK293 cells assessed as effect on capsaicin-induced inward current at 1 uM by whole-cell patch clamp method (reference value: -327.4 +/- 52.3 pA/pF); procedure, shortened: as §1
[3] = target: Transient receptor potential cation channel subfamily V member 1 (Rattus norvegicus) (UniProt O35433); assay: Partial antagonist activity at rat TRPV1 expressed in HEK293 cells assessed as effect on capsaicin-induced inward current at 1 uM by whole-cell patch clamp method (reference value: -151.2 +/- 33 pA/pF); procedure, shortened: as §1
[4] = target: Transient receptor potential cation channel subfamily V member 1 (Rattus norvegicus) (UniProt O35433); assay: Partial antagonist activity at rat TRPV1 expressed in HEK293 cells assessed as effect on capsaicin-induced inward current at 1 uM by whole-cell patch clamp method (reference value: -7 +/- 2.6 pA/pF); procedure, shortened: as §1
[5] = target: Transient receptor potential cation channel subfamily V member 1 (Rattus norvegicus) (UniProt O35433); assay: Partial antagonist activity at rat TRPV1 expressed in HEK293 cells assessed as effect on capsaicin-induced inward current at 10 uM by whole-cell patch clamp method; procedure, shortened: as §1
[6] = target: Transient receptor potential cation channel subfamily V member 1 (Rattus norvegicus) (UniProt O35433); assay: Partial antagonist activity at rat TRPV1 expressed in HEK293 cells assessed as effect on capsaicin-induced inward current at 10 uM by whole-cell patch clamp method (reference value: -[…] +/- […] pA/pF)
[7] = target: Transient receptor potential cation channel subfamily V member 1 (Rattus norvegicus) (UniProt O35433); assay: Partial antagonist activity at rat TRPV1 expressed in HEK293 cells assessed as effect on capsaicin-induced inward current at 10 uM by whole-cell patch clamp method (reference value: -480.7 +/- 96.9 pA/pF); procedure, shortened: as §1
[8] = target: Transient receptor potential cation channel subfamily V member 1 (Rattus norvegicus) (UniProt O35433); assay: Partial antagonist activity at rat TRPV1 expressed in HEK293 cells assessed as effect on capsaicin-induced inward current at 10 uM by whole-cell patch clamp method (reference value: -431 +/- 43.1 pA/pF); procedure, shortened: as §1
[9] = target: Transient receptor potential cation channel subfamily V member 1 (Rattus norvegicus) (UniProt O35433); assay: Partial antagonist activity at rat TRPV1 expressed in HEK293 cells assessed as effect on capsaicin-induced inward current at 10 uM by whole-cell patch clamp method (reference value: -327.4 +/- 52.3 pA/pF); procedure, shortened: as §1
[10] = target: Transient receptor potential cation channel subfamily V member 1 (Rattus norvegicus) (UniProt O35433); assay: Partial antagonist activity at rat TRPV1 expressed in HEK293 cells assessed as effect on capsaicin-induced inward current at 10 uM by whole-cell patch clamp method (reference value: -151.2 +/- 33 pA/pF); procedure, shortened: as §1
[11] = target: Transient receptor potential cation channel subfamily V member 1 (Rattus norvegicus) (UniProt O35433); assay: Partial antagonist activity at rat TRPV1 expressed in HEK293 cells assessed as effect on capsaicin-induced inward current at 10 uM by whole-cell patch clamp method (reference value: -7 +/- 2.6 pA/pF); procedure, shortened: as §1
[12] = target: Transient receptor potential cation channel subfamily V member 1 (Rattus norvegicus) (UniProt O35433); assay: Partial antagonist activity at rat TRPV1 expressed in HEK293 cells assessed as inhibition of capsaicin-induced inward current at -60 mV holding potential pretreated for 180 secs prior to capsaicin addition in presence of extracellular calcium by whole-cell patch-clamp method; procedure, shortened: as §1
[13] = target: Transient receptor potential cation channel subfamily V member 1 (Rattus norvegicus) (UniProt O35433); assay: Partial antagonist activity at rat TRPV1 expressed in HEK293 cells assessed as desensitization of capsaicin-induced inward current at 10 uM and -60 mV holding potential pretreated for 60 secs prior to capsaicin-challenge in absence of calcium by whole-cell patch-clamp method
Procedure, shortened: (§2)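 Whole-cell clamp at −60 mV was done on rat TRPV1-transfected HEK293 cells (1 day) using a calcium-free bath (5 mM EGTA, no CaCl2, pH 7.4) at ~25 °C. Capsaicin-evoked peak current was measured.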

[14] = target: Transient receptor potential cation channel subfamily V member 1 (Rattus norvegicus) (UniProt O35433); assay: (§3) Partial antagonist activity at rat TRPV1 expressed in HEK293 cells assessed as effect on capsaicin current density at 10 uM at -60 mV holding potential in absence of extracellular calcium by whole-cell patch-clamp method (reference value: -2407.7 +/- 850.6 pA); procedure, shortened: as §2
[15] = target: Transient receptor potential cation channel subfamily V member 1 (Rattus norvegicus) (UniProt O35433); assay: as §3, with “0.1” for “10”, “uM pretreated for 180 sec followed by capsaicin addition” for “uM”, “presence” for “absence”, “-327.4” for “-2407.7”, “52.3 pA/pF)” for “850.6 pA)”; procedure, shortened: as §1
[16] = target: Transient receptor potential cation channel subfamily V member 1 (Rattus norvegicus) (UniProt O35433); assay: as §3, with “0.5” for “10”, “uM pretreated for 180 sec followed by capsaicin addition” for “uM”, “presence” for “absence”, “-327.4” for “-2407.7”, “52.3 pA/pF)” for “850.6 pA)”; procedure, shortened: as §1
[17] = target: Transient receptor potential cation channel subfamily V member 1 (Rattus norvegicus) (UniProt O35433); assay: as §3, with “1” for “10”, “uM pretreated for 180 sec followed by capsaicin addition” for “uM”, “presence” for “absence”, “-327.4” for “-2407.7”, “52.3 pA/pF)” for “850.6 pA)”; procedure, shortened: as §1
[18] = target: Transient receptor potential cation channel subfamily V member 1 (Rattus norvegicus) (UniProt O35433); assay: as §3, with “uM pretreated for 180 sec followed by capsaicin addition” for “uM”, “presence” for “absence”, “-327.4” for “-2407.7”, “52.3 pA/pF)” for “850.6 pA)”; procedure, shortened: as §1
[19] = target: Transient receptor potential cation channel subfamily V member 1 (Rattus norvegicus) (UniProt O35433); assay: Partial antagonist activity at rat TRPV1 expressed in HEK293 cells assessed as inhibition of proton-induced channel current at 1 or 50 uM and -60 mV holding potential pretreated for 60 secs prior to proton-challenge by whole-cell patch clamp method (reference value: 185.1 +/- 38.6 pA/pF)
Procedure, shortened: (§4)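 Proton-activated currents were recorded in rat TRPV1-expressing HEK293 cells held at −60 mV in whole-cell mode, with bath buffered to pH 6 with 10 mM MES, at ~25 °C. Peak current amplitude was the read-out.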

[20] = target: Transient receptor potential cation channel subfamily V member 1 (Rattus norvegicus) (UniProt O35433); assay: Partial antagonist activity at rat TRPV1 expressed in HEK293 cells assessed as effect on proton-induced channel current at 1 uM and -60 mV holding potential co-treated with proton by whole-cell patch clamp method; procedure, shortened: as §4

Sequence of Transient receptor potential cation channel subfamily V member 1 (Rattus norvegicus) (O35433 whole entry): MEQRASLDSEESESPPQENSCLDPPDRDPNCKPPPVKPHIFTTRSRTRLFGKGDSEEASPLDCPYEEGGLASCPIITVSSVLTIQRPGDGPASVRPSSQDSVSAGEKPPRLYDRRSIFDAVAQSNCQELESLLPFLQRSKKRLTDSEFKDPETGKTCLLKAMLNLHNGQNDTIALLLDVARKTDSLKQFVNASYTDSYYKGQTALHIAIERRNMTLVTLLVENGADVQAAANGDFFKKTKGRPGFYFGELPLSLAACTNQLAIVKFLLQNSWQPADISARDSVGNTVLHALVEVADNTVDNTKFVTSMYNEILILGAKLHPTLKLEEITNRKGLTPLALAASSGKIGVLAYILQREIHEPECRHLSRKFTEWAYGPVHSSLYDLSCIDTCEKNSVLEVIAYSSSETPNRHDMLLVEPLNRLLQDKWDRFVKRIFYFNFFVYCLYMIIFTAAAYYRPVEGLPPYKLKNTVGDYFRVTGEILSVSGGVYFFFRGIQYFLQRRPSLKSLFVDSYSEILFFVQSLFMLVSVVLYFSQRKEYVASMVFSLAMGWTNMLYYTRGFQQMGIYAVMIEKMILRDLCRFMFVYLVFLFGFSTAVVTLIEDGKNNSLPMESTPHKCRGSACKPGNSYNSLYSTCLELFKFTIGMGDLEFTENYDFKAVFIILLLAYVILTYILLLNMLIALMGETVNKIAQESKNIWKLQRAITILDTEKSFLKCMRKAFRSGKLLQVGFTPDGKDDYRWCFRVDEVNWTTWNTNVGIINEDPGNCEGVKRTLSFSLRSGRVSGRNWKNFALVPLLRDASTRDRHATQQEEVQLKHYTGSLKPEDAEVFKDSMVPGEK

**Q.** How did the Activity [1] turn out when CN1c2ccccc2C(=O)N2CCc3c([nH]c4ccccc34)C21 (stereo not given) was run?
**A.** The Activity was -260 pA/pF.

**Q.** What about the Activity [2] of the same compound?
**A.** The Activity was -195 pA/pF.

**Q.** And the Activity [3]?
**A.** Its Activity is -75 pA/pF.

**Q.** And the Activity [4]?
**A.** The Activity was -81.7 pA/pF.

**Q.** What about the Activity [5] of the same compound?
**A.** Its Activity is -439 pA/pF.

**Q.** What about the Activity [6] of the same compound?
**A.** Its Activity is -393 pA/pF.

**Q.** And the Activity [7]?
**A.** The Activity was -256 pA/pF.

**Q.** And the Activity [8]?
**A.** The Activity was -237 pA/pF.

**Q.** What about the Activity [9] of the same compound?
**A.** Its Activity is -160 pA/pF.

**Q.** And the Activity [10]?
**A.** The Activity was -172 pA/pF.

**Q.** What about the Activity [11] of the same compound?
**A.** Its Activity is -165 pA/pF.

**Q.** And the inhibition [12]?
**A.** The inhibition was “Dose-dependent effect”.

**Q.** And the Activity [13]?
**A.** Its Activity is “Active”.

**Q.** What about the Activity [14] of the same compound?
**A.** Its Activity is -2400 pA/pF.

**Q.** And the Activity [15]?
**A.** Its Activity is -243 pA/pF.

**Q.** And the Activity [16]?
**A.** Its Activity is -143 pA/pF.

**Q.** What about the Activity [17] of the same compound?
**A.** The Activity was -132 pA/pF.

**Q.** What about the Activity [18] of the same compound?
**A.** The Activity was -60.3 pA/pF.

**Q.** And the Activity [19]?
**A.** The Activity was -49.1 pA/pF.

**Q.** And the Activity [20]?
**A.** Its Activity is -158 pA/pF.
